Laboratory results published in ChEMBL document CHEMBL4680231, “A glutathione-responsive photosensitizer with fluorescence resonance energy transfer characteristics for imaging-guided targeting photodynamic therapy” (Eur J Med Chem, 2020).
The source made the active and inactive calls. The rule behind the calls is not given here.

Assays:
[1] = tested on: Primary lung fibroblast; assay: Induction of ROS generation in human HELF cells at 10 uM incubated for 12 hrs irradiated with 20 mW cm^-2 light in presence of GSH by DCFH-DA staining based confocal laser scanning microscopic method; assay type: functional, cell-based
In short: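 Cells were seeded in confocal dishes overnight. Pretreatment was GSH 5 mM in DMEM for 2 h, or vitamin C 100 μM for 1 h, before compound at 10 μM for 12 h. DCFH-DA was added for 1 h, then 5 PBS washes and transfer to serum-free, phenol red-free DMEM. Cells were irradiated at 670 nm, 20 mW·cm⁻², for 3 min. Confocal imaging used λex 488 nm for DCF and 633 nm for the photosensitizer.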

[2] = tested on: H22; assay: (§1) Photodynamic antitumor activity against mouse H22 cells implanted in Kunming mouse assessed as reduction in tumour weight at 2 mg/kg, iv administered at […] post-implantation followed by irradiated with 100 mW/cm2 […] and measured up to 15 days; assay type: functional, organism-based; conditions: time 15.0 day
In short: (§2)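 Mice carried subcutaneous H22 tumours of about 50 mm³ and were randomised into 5 groups of 5. They received saline or compound at 2 mg/kg (100 μL) i.v. on days 1, 4 and 7. Light groups were irradiated at 670 nm, 100 mW/cm², 12 h after each dose. Tumour volume and body weight were recorded daily for 15 days. Tumours were then excised and weighed, fixed in 4% paraformaldehyde, paraffin-embedded and H&E stained. Apoptotic and necrotic areas were scored microscopically.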

[3] = Drug localization in nucleus of human A549 cells assessed as GSH mediated cleavage at 10 uM after 12 hrs by DAPI dye based confocal laser scanning microscopic method; assay type: ADME, subcellular; conditions: a549, 12 h
In short: (§3)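 Cells were seeded in confocal dishes overnight, then given compound at 10 μM for 12 h. Staining was DAPI for 20 min, or Lyso-Tracker Red or Mito-Tracker Green for 60 min, followed by 5 PBS washes. Images were taken by confocal microscopy with excitation/detection of 405/425-475 nm (DAPI), 543/550-620 nm (Lyso) and 488/510-570 nm (Mito). Colocalization was judged from line intensity profiles.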

[4] = tested on: H22; assay: as §1, with “increase in apoptotic cells” for “reduction”, “tumour” for “tumour weight”, “days by H and E staining based microscopic method” for “days”; assay type: functional, organism-based; conditions: time 15.0 day; in short: as §2
[5] = Prodrug activation in human A549 cells assessed as increase in fluorescence at 10 uM after 8 hrs in presence of GSH by confocal laser scanning microscopic method; assay type: cell-based; conditions: a549, 8 h
In short: (§4)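 Cells (10^5 per confocal dish) were seeded in DMEM overnight at 37 °C, 5% CO2. They were pretreated with 5 mM GSH in DMEM, or medium alone, for 2 h, then washed. Compound at 10 μM was added for 8 h. Intracellular fluorescence was read by confocal microscopy (excitation 633 nm) or by flow cytometry under the same conditions.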

[6] = Prodrug activation in DMF assessed as pseudo-first-order kinetics at 10 uM incubated for 720 mins in presence of 10 mM GSH by fluorescence spectroscopic analysis; conditions: 12 h
[7] = Drug uptake in tumour of Kunming mouse implanted with H22 cells at 2 mg/kg, iv and measured up to 24 hrs by FMT assay; assay type: ADME, organism-based, Neoplasm; conditions: in vivo
In short: (§5)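 Mice carried subcutaneous back tumours from H22 cells (10^7 cells/mL, 100 μL), used at about 50 mm³. They received a single tail-vein injection of 2 mg/kg (200 μL), with saline as control, 3 mice per group. Whole-body fluorescence molecular tomography was taken at 0, 2, 6, 12 and 24 h. At 24 h, tumour, heart, liver, spleen, lung and kidney were imaged ex vivo.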

[8] = Prodrug activation in human HeLa cells assessed as increase in fluorescence at 10 uM after 8 hrs by flow cytometric analysis; assay type: cell-based; in short: as §4
[9] = Prodrug activation in mouse H22 cells assessed as increase in fluorescence at 10 uM after 8 hrs in presence of GSH by flow cytometric analysis; assay type: cell-based; conditions: h22, 8 h; in short: as §4
[10] = tested on: A549; assay: Cytotoxicity against human A549 cells assessed as reduction cell viability up to 10 uM after 24 hrs in dark condition by MTT assay; assay type: cell-based; conditions: a549, 24 h
In short: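 MTT assay. About 6000 cells per well were seeded and left overnight at 37 °C, 5% CO2. Compound was added at a range of concentrations in DMEM (1% DMSO, 0.05% Tween 80) for 24 h in the dark, then the medium was replaced. Irradiated wells received a 670 nm LED at 20 mW·cm⁻² for 2 min (2.4 J·cm⁻²); dark wells were not irradiated. Cells were incubated overnight, then MTT for 4 h, DMSO added, OD read at 490 nm. Three independent experiments, each in sextuplicate. IC50 is the concentration killing 50% of cells.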

[11] = tested on: H22; assay: Photodynamic antitumor activity against mouse H22 cells implanted in Kunming mouse assessed as reduction in tumour size at 2 mg/kg, iv administered at […] post-implantation followed by irradiated with 100 mW/cm2 […] and measured up to 15 days; assay type: functional, organism-based; conditions: time 15.0 day; in short: as §2
[12] = tested on: H22; assay: as §1, with “increase in necrotic cells” for “reduction”, “tumour” for “tumour weight”, “days by H and E staining based microscopic method” for “days”; assay type: functional, organism-based; conditions: time 15.0 day; in short: as §2
[13] = Prodrug activation in human HeLa cells assessed as increase in fluorescence at 10 uM after 8 hrs by confocal laser scanning microscopic method; assay type: cell-based; in short: as §4
[14] = Prodrug activation in mouse H22 cells assessed as increase in fluorescence at 10 uM after 8 hrs by flow cytometric analysis; assay type: cell-based; conditions: h22, 8 h; in short: as §4
[15] = Drug localization in lysosome of human A549 cells assessed as GSH mediated cleavage at 10 uM after 12 hrs by Lyso-Tracker Red dye based confocal laser scanning microscopic method; assay type: ADME, subcellular; conditions: a549, 12 h; in short: as §3
[16] = Drug localization in mitochondria of human A549 cells assessed as GSH mediated cleavage at 10 uM after 12 hrs by Mito-Tracker Green dye based confocal laser scanning microscopic method; assay type: ADME; conditions: a549, 12 h; in short: as §3
[17] = Prodrug activation in DMF at 10 uM incubated for 720 mins in presence of 2 uM GSH by fluorescence spectroscopic analysis; conditions: 12 h
[18] = Drug uptake in Kunming mouse implanted with H22 cells at 2 mg/kg, iv and measured up to 24 hrs by FMT assay; assay type: ADME, organism-based; conditions: in vivo; in short: as §5
[19] = Prodrug activation in DMF at 10 uM incubated for 720 mins in presence of 10 mM GSH by fluorescence spectroscopic analysis; conditions: 12 h

With COCCOCCOCCOc1ccc(/C=C/C2=[N+]3C(=C(c4ccc(OCc5cn(CCSSCCn6cc(COc7ccc(C8=C9C(C)=CC(/C=C/c%10ccc(N(C)C)cc%10)=[N+]9[B-](F)(F)n9c(/C=C/c%10ccc(N(C)C)cc%10)cc(C)c98)cc7)nn6)nn5)cc4)c4c(C)c(I)c(/C=C/c5ccc(OCCOCCOCCOC)cc5)n4[B-]3(F)F)C(C)=C2I)cc1 as the compound, how does the Activity [1] read?
Its Activity is “Active”.

And the Activity [2]?
The Activity was “Active”.

What about the Drug uptake [3] of the same compound?
Its Drug uptake is “Not Active”.

What about the Activity [4] of the same compound?
Its Activity is “Active”.

What about the Drug metabolism [5] of the same compound?
The Drug metabolism was “Metabolite_Detected”.

And the K [6]?
Its K is 5.8 10^-3/min.

And the Drug uptake [7]?
The Drug uptake was “Active”.

What about the Drug metabolism [8] of the same compound?
The Drug metabolism was “Metabolite_Detected”.

What about the Drug metabolism [9] of the same compound?
Its Drug metabolism is “Metabolite_Detected”.

What about the Activity [10] of the same compound?
Its Activity is “Non-Toxic”.

What about the Activity [11] of the same compound?
The Activity was “Active”.

And the Activity [12]?
Its Activity is “Active”.

And the Drug metabolism [13]?
Its Drug metabolism is “Metabolite_Detected”.

And the Drug metabolism [14]?
Its Drug metabolism is “Metabolite_Detected”.

What about the Drug uptake [15] of the same compound?
Its Drug uptake is “Active”.

What about the Drug uptake [16] of the same compound?
The Drug uptake was “Active”.

What does the source list for COCCOCCOCCOc1ccc(/C=C/C2=[N+]3C(=C(c4ccc(OCc5cn(CCCCCCn6cc(COc7ccc(C8=C9C(C)=CC(/C=C/c%10ccc(N(C)C)cc%10)=[N+]9[B-](F)(F)n9c(/C=C/c%10ccc(N(C)C)cc%10)cc(C)c98)cc7)nn6)nn5)cc4)c4c(C)c(I)c(/C=C/c5ccc(OCCOCCOCCOC)cc5)n4[B-]3(F)F)C(C)=C2I)cc1?
Activity [1]: inactive; Activity [2]: Active; Activity [4]: Active; Drug metabolism [17]: Metabolite_Notdetected; Drug metabolism [5]: Metabolite_Notdetected; Drug uptake [7]: Active; Drug uptake [18]: Active; Drug metabolism [8]: Metabolite_Notdetected; Drug metabolism [9]: Metabolite_Notdetected; Activity [10]: Non-Toxic; Activity [11]: Active; Drug metabolism [19]: Metabolite_Notdetected; Activity [12]: Active; Drug metabolism [13]: Metabolite_Notdetected; Drug metabolism [14]: Metabolite_Notdetected
